Data set [1] concerns Rattus norvegicus. Kind of data set: Antiinflammatory activity in Wistar rat assessed as inhibition of carrageenan-induced paw edema administered orally at equimolar oral dose relative to 10 mg/kg flurbiprofen measured after 4 hrs of carrageenan challenge. It is filed as functional. An outline of the steps: (§1)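 Adult Wistar rats of either sex, 150–200 g, n=6 per group, fasted 24 h with water allowed. Dosed orally in 0.5% CMC 1 h before 0.1 ml of 1% carrageenan in saline was injected subplantar into the right hind paw. Paw volume was read by plethysmometer at baseline, 3 h and 4 h. % inhibition = (Vc − Vt)/Vc × 100. ANOVA with Dunnett's test.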
A general note: The carrageenan paw model is a standard test of acute inflammation.

Data set [2] has as its system Rattus norvegicus. Description: Antiinflammatory activity in Wistar rat assessed as inhibition of carrageenan-induced paw edema administered orally at equimolar oral dose relative to 10 mg/kg flurbiprofen measured after 3 hrs of carrageenan challenge. In kind it is functional. An outline of the steps:
as §1

For data set [3], the system named is Rattus norvegicus. Description: Gastrointestinal toxicity in rat assessed as gastric mucosal damage severity index administered at equimolar oral dose relative to 30 mg/kg flurbiprofen. The arrangement: dose 30 mg/kg, route oral. In kind it is organism-based, Gastric mucosa. As to conditions: in vivo. The gist of the method:
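Wistar rats, n=6 per group, food withdrawn 24 h before oral dosing in 0.5% CMC, then given normal diet for 17 h before sacrifice. Stomachs were opened along the greater curvature and scored under a magnifier (0.5 redness to 3.0 for >5 ulcers). Severity index = mean treated score minus mean control score.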

In data set [4] the test system is Rattus norvegicus. Kind of data set: Hepatotoxicity in po dosed Wistar albino rat assessed as serum glutamate pyruvate transaminase activity administered at equimolar oral dose relative to 10 mg/kg flurbiprofen after 15 days. As to conditions: in vivo, 360 h. It is filed as toxicity, organism-based. The arrangement: dose 10 mg/kg, route oral. The gist of the method: (§2)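 Wistar albino rats of either sex, 150–200 g, n=6 per group, given oral doses in 0.5% w/v CMC once daily for 15 days; controls received vehicle. Retro-orbital blood was clotted 45 min at room temperature and serum separated by centrifugation at 2500 rpm for 15 min for the biochemical assays. ANOVA with Dunnett's test against control.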

The subject of data set [5] is Mus musculus. Description: Analgesic activity in Swiss albino mouse assessed as inhibition of tail withdrawal administered orally at equimolar oral dose relative to 10 mg/kg flurbiprofen after 4 hrs. In kind it is functional. The gist of the method:
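Tail immersion in Swiss albino mice of either sex, 25–30 g, n=6 per group, dosed orally as a suspension in 0.5% w/v CMC. The lower 5 cm of the tail was dipped in water held at 55 ± 0.5 °C. Reaction time (s) to tail withdrawal was recorded before dosing and 4 h after, with a 10 s cut-off.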

The species named for data set [6] is Rattus norvegicus. Kind of data set: Inhibition of lipid peroxidation in rat assessed as malondialdehyde level per 100 mg of tissue. In kind it is functional, organism-based. The gist of the method: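 Gastric mucosa taken from the ulcerogenicity rats was scraped, weighed (100 mg) and homogenized in ice-cold 1.15% KCl. SDS, acetate buffer pH 3.5 and 0.8% TBA were added and the mixture heated at 95 °C for 60 min. It was extracted with n-butanol:pyridine (15:1), centrifuged, and the organic layer read at 532 nm. Results given as nmol MDA/100 mg tissue (ε 1.56 × 10⁵ cm⁻¹ M⁻¹).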

The test system of data set [7] is Rattus norvegicus. Kind of data set: Hepatotoxicity in po dosed Wistar albino rat assessed as total albumin content administered at equimolar oral dose relative to 10 mg/kg flurbiprofen after 15 days. It is filed as toxicity, organism-based. Set-up: dose 10 mg/kg, route oral. The conditions noted are these: in vivo, 360 h. An outline of the steps: as §2
Data set [8] relates to Rattus norvegicus. Kind of data set: Hepatotoxicity in po dosed Wistar albino rat assessed as serum glutamate oxaloacetate transaminase activity administered at equimolar oral dose relative to 10 mg/kg flurbiprofen after 15 days. It is filed as toxicity, organism-based. The arrangement: dose 10 mg/kg, route oral. As to conditions: in vivo, 360 h. An outline of the steps: as §2

Data set [9] deals with Rattus norvegicus. Kind of data set: Hepatotoxicity in po dosed Wistar albino rat assessed as total protein content administered at equimolar oral dose relative to 10 mg/kg flurbiprofen after 15 days. In kind it is toxicity, organism-based. The arrangement: dose 10 mg/kg, route oral. The conditions noted are these: in vivo, 360 h. The gist of the method:
as §2

In the case of `Clc1ccc(Nc2nnc(COc3ccc(-c4ccccc4)cc3)s2)cc1`, the inhibition in vivo (usually the drop in the measured response relative to a control, in per cent) worked out at 54.5% in data set [1] and 52.3% in [2].

For `CCCCn1c(S)nnc1COc1ccc(-c2ccccc2)cc1`, the UI in [3] was 0.666. Also, the Activity was found to be 22.67 U/ml in data set [4]; 5.19 nmol in [6]; 0.71 g/dL in data set [7]; 138 U/ml in data set [8]; 1.82 g/dL in [9]. Further, the inhibition in vivo in [5] was 58.2%; in data set [1], 81.8%; in data set [2] it was 75%.

As for `Clc1ccccc1-c1nnc(COc2ccc(-c3ccccc3)cc2)o1`, the inhibition in vivo worked out at 63.6% in data set [1] and 59.1% in data set [2].

On to `Clc1ccc(-c2nnc(COc3ccc(-c4ccccc4)cc3)o2)cc1`, for which, in data set [3], the UI worked out at 1. Further, the inhibition in vivo is 16.9% in [5], 77.3% in data set [1] and 75% in data set [2]. Also, in [6], the Activity was found to be 5.88 nmol.

For the compound `Fc1ccc(-n2c(S)nnc2COc2ccc(-c3ccccc3)cc2)cc1`, in [3], the UI was 0.833. The inhibition in vivo in [5] is 30.5%; in data set [1], 79.5%; in data set [2] it was 75%. The Activity in data set [6] came out at 5.34 nmol.

With `Cc1ccccc1Nc1nnc(COc2ccc(-c3ccccc3)cc2)s1`, the inhibition in vivo was found to be 29.5% in [1] and 25% in data set [2].

Turning to `c1ccc(-c2ccc(OCc3nnc(-c4ccccc4)o3)cc2)cc1`, the inhibition in vivo in data set [1] and in data set [2] was 18.2% in each case.

As for `Fc1ccc(Nc2nnc(COc3ccc(-c4ccccc4)cc3)o2)cc1`, the inhibition in vivo in data set [1] and in data set [2] was 52.3% in each case.

For `Clc1ccc(-c2nnc(COc3ccc(-c4ccccc4)cc3)o2)c(Cl)c1`, the inhibition in vivo in data set [1] is 57.6%; in data set [2] it was 56.1%.

For `CC(C)Cc1ccc(C(C)c2nnc(COc3ccc(-c4ccccc4)cc3)o2)cc1` (configuration not stated), the UI in data set [3] stood at 0.75. Besides, the Activity in data set [4] was found to be 29.17 U/ml; in data set [6] it was 5.28 nmol; in data set [7], 1.72 g/dL; in data set [8], 141.09 U/ml; in [9] it was 1.92 g/dL. Besides, the inhibition in vivo in data set [5] turned out to be 72.8%; in data set [1] it was 79.5%; in data set [2], 77.3%.

As to `CCCCNc1nnc(COc2ccc(-c3ccccc3)cc2)s1`, the inhibition in vivo in data set [1] and in [2] was 27.3% each time.

On to `Sc1nnc(COc2ccc(-c3ccccc3)cc2)n1-c1ccc(Cl)cc1`, for which the results for the inhibition in vivo in data set [1] and in data set [2] were 18.2% and 15.9%, respectively.

For the compound `COc1ccc2cc(C(C)c3nnc(COc4ccc(-c5ccccc5)cc4)o3)ccc2c1` (configuration not stated), the inhibition in vivo in [1] and in data set [2] was 25% throughout.

With `Brc1ccc(Nc2nnc(COc3ccc(-c4ccccc4)cc3)s2)cc1`, the inhibition in vivo in [1] and in [2] was 63.6% in each case.

For `Sc1nnc(COc2ccc(-c3ccccc3)cc2)n1-c1ccc(Br)cc1`, the inhibition in vivo in data set [1] and in data set [2] was 31.8% each time.

Consider `Cc1ccccc1-n1c(S)nnc1COc1ccc(-c2ccccc2)cc1`, for which the values for the inhibition in vivo in data set [1] and in [2] were 59.1% and 56.8%, respectively.

For `Cc1ccc(Nc2nnc(COc3ccc(-c4ccccc4)cc3)s2)c(C)c1`, the inhibition in vivo in data set [1] and in data set [2] was 56.8% throughout.

`Fc1ccc(Nc2nnc(COc3ccc(-c4ccccc4)cc3)s2)cc1`: the results for the inhibition in vivo in data set [1] and in data set [2] were 29.5% and 27.3%, respectively.

Take `CCCCNc1nnc(COc2ccc(-c3ccccc3)cc2)o1`: the inhibition in vivo in data set [1] and in data set [2] was 15.9% each time.

`Clc1ccc(OCc2nnc(COc3ccc(-c4ccccc4)cc3)o2)c(Cl)c1`: the inhibition in vivo in [1] and in data set [2] was 29.5% throughout.

Regarding `Cc1ccc(-n2c(S)nnc2COc2ccc(-c3ccccc3)cc2)c(C)c1`, the inhibition in vivo in data set [1] and in data set [2] was 54.5% each time.

With `CC(C(=O)O)c1ccc(-c2ccccc2)c(F)c1` (configuration not stated) [FLURBIPROFEN], the UI in [3] is on record as 1.666. In addition, the inhibition in vivo in data set [5] came out at 69.5%; in [1] it was 79.5%; in data set [2] it was 75%. In data set [6], the Activity is 7.51 nmol.

The values above are taken from ChEMBL document CHEMBL1154475, “1,3,4-Oxadiazole/thiadiazole and 1,2,4-triazole derivatives of biphenyl-4-yloxy acetic acid: synthesis and preliminary evaluation of biological properties” (Eur J Med Chem, 2008).
